The results in this text go back to ChEMBL document CHEMBL2331323, “Design, synthesis and anticancer properties of 5-arylbenzoxepins as conformationally restricted isocombretastatin A-4 analogs” (Eur J Med Chem, 2013).

Experiment [1] deals with HCT-116. Nature of the experiment: Growth inhibition of human HCT116 cells after 72 hrs by Victor microtiter plate fluorimeter analysis. The experiment is classed as functional.
Experiment [2] in a line: Inhibition of sheep brain tubulin polymerization assessed as decrease in rate of microtubule assembly by fluorimeter analysis. Set-up: species or system Ovis aries. In short, it runs like this: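 Sheep brain tubulin purified by two assembly–disassembly cycles, at about 2-3 mg/mL in 0.1 M MES, 0.5 mM MgCl₂, 1 mM EGTA, 1 mM GTP, pH 6.6. Assembly followed by DAPI fluorescence at 37 °C. IC50 is the concentration halving the maximum assembly rate versus no compound. Measured the same day as the isoCA-4 reference.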

Experiment [3] is described as follows: Growth inhibition of human H1299 cells after 72 hrs by Victor microtiter plate fluorimeter analysis. In kind it is functional. The conditions noted are these: NCI-H1299, 72 h.
For experiment [4], the system named is MDA-MB-231. Description: Growth inhibition of hormone-independent human MDA-MB-231 cells after 72 hrs by Victor microtiter plate fluorimeter analysis. In kind it is functional. The conditions noted are these: MDA-MB-231, 72 h.
The subject of experiment [5] is K562. Nature of the experiment: Growth inhibition of human K562 cells after 72 hrs by Victor microtiter plate fluorimeter analysis. The conditions noted are these: K562, 72 h. In kind it is functional.
Another experiment is filed under the species Ovis aries. Description: Ratio of compound IC50 to isoCA-4 IC50 for sheep brain tubulin polymerization by fluorimeter analysis.
The subject of experiment [6] is HCT-116. Description: Induction of cell cycle arrest in human HCT116 cells assessed as accumulation of cells in G2/M phase at 5 nM after 24 hrs by propidium iodide staining based flow cytometry. In kind it is functional. In short, it runs like this:
(§1)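 Exponentially growing cells exposed to compound at 5 nM, or DMSO, for 24 h. Cell-cycle distribution determined by flow cytometry after standard propidium iodide staining.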

For experiment [7], the system named is MDA-MB-231. Nature of the experiment: Induction of cell cycle arrest in human MDA-MB-231 cells assessed as accumulation of cells in G2/M phase at 5 nM after 24 hrs by propidium iodide staining based flow cytometry. In kind it is functional. In short, it runs like this: as §1
Experiment [8] concerns NCI-H1299. Description: Induction of cell cycle arrest in human H1299 cells assessed as accumulation of cells in G2/M phase at 5 nM after 24 hrs by propidium iodide staining based flow cytometry. In kind it is functional. In short, it runs like this: as §1
The subject of experiment [9] is NCI-H1299. Nature of the experiment: Induction of apoptosis in human H1299 cells assessed as increase in proteolytic activity of caspase 3/7 after 24 hrs by fluorimeter analysis. The experiment is classed as functional, cell-based. In short, it runs like this:
(§2)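 Apo-ONE homogeneous caspase-3/7 kit. Cells seeded at 5 × 10⁴ per well and grown 24 h. Medium then replaced with compound at 1, 5 and 10 nM, or 0.1% DMSO as negative control, for 24 h. Caspase substrate and Apo-ONE buffer mix added, incubated 1 h, fluorescence read at 527 nm.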

In experiment [10] the test system is K562. Description: Induction of cell cycle arrest in human K562 cells assessed as accumulation of cells in G2/M phase at 5 nM after 24 hrs by propidium iodide staining based flow cytometry. The experiment is classed as functional. In short, it runs like this:
as §1

For experiment [11], the system named is HCT-116. Description: Induction of apoptosis in human HCT116 cells assessed as increase in proteolytic activity of caspase 3/7 after 24 hrs by fluorimeter analysis. The experiment is classed as functional, cell-based. In short, it runs like this:
as §2

Activity calls are given as the source filed them. No cut-off for these calls is given here.

Turning to `C=C(c1ccc(OC)c(O)c1)c1cc(OC)c(OC)c(OC)c1`, the 50% growth inhibitory concentration (GI50) was 3 nM in the experiment with HCT-116 [1] (HCT-116, 72 h); 3 nM in [3]; 4 nM with MDA-MB-231 [4]; 5 nM with K562 [5]. Moreover, the half-maximal inhibitory concentration (IC50) in [2] came out at 1500 nM.

For the molecule `COc1cc(OC)cc(C2=CCCOc3c2ccc(OC)c3O)c1`, the Ratio IC50 in the experiment filed under Ovis aries is 2. For the same molecule, the GI50 in the experiment on HCT-116 [1] (HCT-116, 72 h) stood at 25 nM; in experiment [3] it was 32 nM; in the experiment with MDA-MB-231 [4], 28 nM; with K562 [5], 30 nM. In addition, the IC50 in [2] stood at 3200 nM.

On to `COc1ccc2c(c1Br)OCCC=C2c1cc(OC)c(OC)c(OC)c1`, for which, in the experiment on HCT-116 [1] (HCT-116, 72 h), the GI50 stood at 170 nM.

Regarding `COc1ccc2c(c1CCCCO)OCCCC2c1cc(OC)c(OC)c(OC)c1` (stereo not given), the GI50 result in the experiment with HCT-116 [1] is “inactive”.

Consider `COc1ccc2c(c1O)OCCC=C2c1cc(OC)c(OC)c(OC)c1`, for which the Ratio IC50 in the experiment filed under Ovis aries came to 2. Besides, the result in the experiment on HCT-116 [6], in the experiment with MDA-MB-231 [7], in the experiment on NCI-H1299 [8] and in the experiment on K562 [10] was Active. For the same molecule, the GI50 is 1.5 nM in the experiment on HCT-116 [1] (HCT-116, 72 h); 4.5 nM in experiment [3]; 3 nM in the experiment on MDA-MB-231 [4]; 8 nM with K562 [5]. Also, in experiment [2], the IC50 worked out at 3800 nM. In addition, the Activity result with NCI-H1299 [9] and with HCT-116 [11] was “Dose-dependent effect” in each case.

For `COc1ccc2c(c1O)OCCCC2c1cc(OC)c(OC)c(OC)c1` (stereo not given), the Ratio IC50 in the experiment listed under Ovis aries stood at 2. The GI50 with HCT-116 [1] (HCT-116, 72 h) is 20 nM; in [3], 7 nM; in the experiment on MDA-MB-231 [4] it was 15 nM; in the experiment with K562 [5], 50 nM. Also, the 50% inhibitory concentration (IC50) in experiment [2] turned out to be 3300 nM.

Molecule `COc1ccc2c(c1C#CCCO)OCCC=C2c1cc(OC)c(OC)c(OC)c1` had a GI50 with HCT-116 [1] (HCT-116, 72 h) of 250 nM.

Consider `COc1ccc2c(c1)OCCC=C2c1cc(OC)c(OC)c(OC)c1`, for which the Ratio IC50 in the experiment listed under Ovis aries was found to be 2. In addition, the GI50 in the experiment with HCT-116 [1] (HCT-116, 72 h) is 85 nM; in experiment [3] it was 180 nM; in the experiment on MDA-MB-231 [4] it was 250 nM; with K562 [5], 100 nM. Moreover, in experiment [2], the IC50 is 3900 nM.

In turn, `COc1ccc(/C=C\c2cc(OC)c(OC)c(OC)c2)cc1O` [COMBRETASTATIN A4] displayed a GI50 in the experiment with HCT-116 [1] (HCT-116, 72 h) of 2 nM.

Consider `COc1ccc2c(c1N)OCCC=C2c1cc(OC)c(OC)c(OC)c1`, for which the Ratio IC50 in the experiment filed under Ovis aries amounted to 2. Besides, the GI50 with HCT-116 [1] (HCT-116, 72 h) was 22 nM; in experiment [3] it was 30 nM; in the experiment on MDA-MB-231 [4] it was 8 nM; in the experiment on K562 [5] it was 40 nM. For the same molecule, the IC50 in [2] came out at 3600 nM.
